# Data: ChEMBL document CHEMBL2321740, “Arylazanylpyrazolone derivatives as inhibitors of mutant superoxide dismutase 1 dependent protein aggregation for the treatment of amyotrophic lateral sclerosis” (J Med Chem, 2013)
# pEC50: −log10 of the molar value. The source made the active and inactive calls. The rule behind the calls is not given here.
# Tests used:
# [1] = Inhibition of SOD1 mutant (unknown origin); design: species or system Homo sapiens
# [2] = Inhibition of SOD1 mutant -induced cytotoxicity in assessed as recovery of neuronal activity at 10 uM after 24 hrs by fluorescence assay in presence of proteosome inhibitor MG132 relative to control; design: scale not given: the % may be the effect or the level left
# Caco-2 [3] = assay: Efflux ratio of permeability from basolateral to apical side over apical to basolateral side in human Caco2 cells; assay type: ADME, cell-based
# Caco-2 [4] = assay: Apparent permeability of the compound from basolateral to apical side in human Caco2 cells; assay type: ADME, cell-based
# Caco-2 [5] = assay: Apparent permeability of the compound from apical to basolateral side in human Caco2 cells; assay type: ADME, cell-based
# Liver [6] = assay: Half life in mouse liver microsomes in absence of NADPH; assay type: ADME, Microsome
# Liver [7] = assay: (§1) Half life in mouse liver microsomes in presence of NADPH; assay type: ADME, Microsome; settings: microsomes
# Liver microsomes [8] = assay: Half life in human liver microsomes in absence of NADPH; assay type: ADME, Microsome
# Liver microsomes [9] = assay: Half life in human liver microsomes in presence of NADPH; assay type: ADME, Microsome
# [10] = Aqueous solubility of the compound; assay type: physicochemical; settings: buffer
# [11] = as §1; assay type: ADME, Microsome; settings: liver microsomes
# [12] = Inhibition of SOD1 mutant -induced cytotoxicity in cortical neurons after 24 hrs by fluorescence assay in presence of proteosome inhibitor MG132
# PC-12 = assay: Inhibition of SOD1 mutant -induced cytotoxicity in rat PC12 cells after 24 hrs by fluorescence assay in presence of proteosome inhibitor MG132; assay type: cell-based
# Summary of the method: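 PC12 cells expressing G93A SOD1 seeded at 15000 cells/well, held 24 h, then given compound in 12-point dose-response, top concentration 32 μM, halved at each step. After 24 h with compound, MG132 added (final 100 nM). Viability read 48 h later: cells washed twice with PBS, Calcein-AM 1 μM final for 20 min at room temperature, fluorescence intensity measured.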
pEC50 [1],Structure (SMILES),also measured
6.46,CCN(Cc1cc(=O)[nH][nH]1)c1cc(Cl)cc(Cl)c1,
6.28,O=c1cc(CN(c2cc(Cl)cc(Cl)c2)C2CC2)[nH][nH]1,
6.24,CN(Cc1cc(=O)[nH][nH]1)c1cc(Cl)cc(Cl)c1,Activity [2]: 100%; Ratio (Caco-2 [3]): 3.5; Papp (Caco-2 [4]): 7.6 ×10⁻⁶ cm/s; Papp (Caco-2 [5]): 2.2 ×10⁻⁶ cm/s; t1/2 (Liver [6]): > 3 h; t1/2 (Liver [7]): 0.417 h; t1/2 (Liver microsomes [8]): > 3 h; t1/2 (Liver microsomes [9]): > 3 h; solubility [10]: >= 150 uM
6.17,Cn1[nH]c(COc2cc(Cl)cc(Cl)c2)cc1=O,
6.11,O=c1cc(CNc2cc(Cl)cc(Cl)c2)[nH][nH]1,Ratio (Caco-2 [3]): 47.1; Papp (Caco-2 [4]): 28.1 ×10⁻⁶ cm/s; Papp (Caco-2 [5]): 0.6 ×10⁻⁶ cm/s; t1/2 (Liver [6]): 1.67 h; t1/2 (Liver [7]): 0.5 h; t1/2 (Liver microsomes [8]): > 3 h; t1/2 (Liver microsomes [9]): 1.58 h; solubility [10]: >= 150 uM
5.90,CC(C)(C)N(Cc1cc(=O)[nH][nH]1)c1cc(Cl)cc(Cl)c1,
5.99,C#CCN(Cc1cc(=O)[nH][nH]1)c1cc(Cl)cc(Cl)c1,
6.40,O=c1cc(COc2cc(Cl)cc(Cl)c2)[nH][nH]1,t1/2 (Liver [6]): 1.85 h; half-life [11]: 0.6 h; t1/2 (Liver microsomes [8]): 2.88 h
5.92,CN(CCc1cc(=O)[nH][nH]1)c1cc(Cl)cc(Cl)c1,
5.84,CN(CCCc1cc(=O)[nH][nH]1)c1cc(Cl)cc(Cl)c1,Activity [12]: inactive; Activity (PC-12): Active
6.19,O=c1[nH][nH]c2c1CCN(c1cc(Cl)cc(Cl)c1)C2,
6.21,CC(C)N(Cc1cc(=O)[nH][nH]1)c1cc(Cl)cc(Cl)c1,
5.84,O=c1[nH][nH]c2c1CN(c1cc(Cl)cc(Cl)c1)CC2,Activity [12]: inactive; Activity (PC-12): Active

# Continued, molecule first:
Structure (SMILES),pEC50 [1],also measured
O=c1cc(CN(Cc2ccccc2)c2cc(Cl)cc(Cl)c2)[nH][nH]1,6.16,
COc1cccc(N(C)Cc2cc(=O)[nH][nH]2)c1,6.09,
CN(Cc1cc(=O)[nH][nH]1)c1ccccc1,6.12,
O=c1cc(CN2CCc3ccccc32)[nH][nH]1,5.97,
CN(Cc1cc(=O)[nH][nH]1)c1ccc(Cl)c(Cl)c1,6.38,
CN(Cc1cc(=O)[nH]n1C)c1cc(Cl)cc(Cl)c1,< 4.49,
Cc1c(CN(C)c2cc(Cl)cc(Cl)c2)n(C)n(C)c1=O,< 4.49,
CN(Cc1cc(=O)[nH][nH]1)c1cccc2ccccc12,6.51,
CN(Cc1cc(=O)[nH][nH]1)c1ccc(Cl)cc1Cl,6.54,
CN(Cc1cc(=O)n(C)[nH]1)c1cc(Cl)cc(Cl)c1,6.12,
CN(Cc1cc(=O)[nH][nH]1)c1ccc(C#N)cc1,5.90,
CN(Cc1cc(=O)[nH][nH]1)c1ccc2ccccc2c1,6.08,
CN(Cc1cc(=O)n(Cc2ccccc2)[nH]1)c1cc(Cl)cc(Cl)c1,6.31,
CN(Cc1cc(=O)[nH][nH]1)c1cccc(Br)c1,6.12,
CN(Cc1cc(=O)n(C)n1C)c1cc(Cl)cc(Cl)c1,< 4.49,
CN1N=C(CN(C)c2cc(Cl)cc(Cl)c2)C(C)(C)C1=O,< 4.49,
CN(Cc1cc(=O)[nH][nH]1)c1ccc(Br)cc1,6.15,
CN(Cc1cc(=O)[nH][nH]1)c1ccccc1Br,5.92,
CN(Cc1cc(=O)[nH][nH]1)c1ccc(F)cc1,5.85,
CN(Cc1cc(=O)[nH][nH]1)c1ccc(Cl)cc1,6.08,
O=c1cc(CN2CCCc3ccccc32)[nH][nH]1,6.10,
O=c1cc(CN(c2ccccc2)c2cc(Cl)cc(Cl)c2)[nH][nH]1,5.88,
